{
  "source": "paper PMC12011195",
  "about": "(ACS chemical biology, 2024)",
  "key": {"[1]": {"tested_on": "FXN mRNA in GM15850 cells", "assay": "Co-treatment of SynGRs with BET-binding ligands, FXN mRNA in GM15850 cells", "assay_type": "cell-based, human", "conditions": "SynGR1 1 h, then ligand 0.5 μM for 23 h", "method_in_brief": "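Patient-derived GM15850 lymphoblasts in RPMI with 15% FBS; compounds dissolved in DMSO. Test compound (1 mM stock, increasing concentrations) added for 1 h, then pan-BET, BD1- or BD2-selective BET ligand at 0.5 μM for 23 h. RNA purified with DNase treatment; cDNA from 400 ng RNA; SYBR qPCR on 100 ng cDNA with FXN and TBP primers; normalised to 0.1% DMSO control.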"}, "[2]": {"tested_on": "FXN expression in patient-derived cells", "conditions": "wide array of patient-derived cells; cited from earlier work"}},
  "data": [
    {"smiles": "COCc1nc2cnc3cc(-c4c(C)noc4C)c(OC[C@H]4CCNC4)cc3c2n1[C@H](C)c1ccccc1", "note": "[GSK778]", "values": [
      {"measurement": "effect of co-treatment with BET ligand on FXN expression activity of SynGR1", "setting": "[1]", "value": "further stimulated the activity"}
    ]},
    {"smiles": "Cc1sc2c(c1C)C(c1ccc(Cl)cc1)=N[C@@H](CC(=O)NCCOCCOCCOCCOCCOCCOCCC(=O)NCCCN(C)CCCNC(=O)CCNC(=O)c1nc(NC(=O)CCNC(=O)c3cc(NC(=O)c4nc(NC(=O)CCNC(=O)c5cc(NC(=O)c6nccn6C)cn5C)cn4C)cn3C)cn1C)c1nnc(C)n1-2", "note": "[SynGR1]", "values": [
      {"measurement": "FXN protein levels", "setting": "[2]", "value": "restoring FXN protein levels"}
    ]}
  ]
}
